Assay results published in ChEMBL document CHEMBL4038340, “Development of Novel Peptide-Based Michael Acceptors Targeting Rhodesain and Falcipain-2 for the Treatment of Neglected Tropical Diseases (NTDs)” (J Med Chem, 2017).
The source made the active and inactive calls. The rule behind the calls is not given here.

Columns and labels:
[1] = system: Trypanosoma brucei brucei; test: Antiparasitic activity against bloodstream form of Trypanosoma brucei brucei 449 after 24 hrs by ATPlite assay; assay type: functional; conditions: Trypanosoma brucei, 449, 24 h
[2] = target: Rhodesain (Trypanosoma brucei rhodesiense) (UniProt Q95PM0); test: Inhibition of recombinant Trypanosoma brucei rhodesiense rhodesain expressed in Pichia pastoris assessed as second order rate constant using Cbz-Phe-Arg-AMC as substrate after 30 mins by fluorescence assay
Summary of the method: (§1)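 Recombinant rhodesain with fluorogenic substrate Cbz-Phe-Arg-AMC. Preliminary screen at a fixed inhibitor concentration of 50 µM. Equal volume of DMSO served as negative control and E-64 as irreversible positive control. Active compounds went on to continuous assays at seven concentrations, from minimally to fully inhibitory, giving kinac (min-1), Ki (nM) and k2nd = kinac/Ki (M-1 min-1).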

[3] = system: Plasmodium falciparum; test: Antiparasitic activity against Plasmodium falciparum W2 after 48 hrs by YOYO-1 probe-based flow cytometry; assay type: functional; conditions: W2, 48 h
[4] = target: Rhodesain (Trypanosoma brucei rhodesiense, UniProt Q95PM0); test: Inhibition of recombinant Trypanosoma brucei rhodesiense rhodesain expressed in Pichia pastoris using Cbz-Phe-Arg-AMC as substrate after 30 min by fluorescence assay
Summary of the method: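 Recombinant rhodesain with fluorogenic Cbz-Phe-Arg-AMC substrate. Compounds were first screened at a fixed 50 µM, with DMSO as negative control and an irreversible clan CA cysteine-protease inhibitor as positive control. Continuous assays at seven inhibitor concentrations, from minimally to fully inhibitory, gave kinac (min-1) and Ki, with k2nd = kinac/Ki (M-1 min-1).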

[5] = system: Trypanosoma brucei brucei; test: Antiparasitic activity against bloodstream form of Trypanosoma brucei brucei 449 after 48 hrs by ATPlite assay; assay type: functional; conditions: Trypanosoma brucei, 449, 48 h
[6] = target: T1, Procathepsin L (Homo sapiens, UniProt P07711); test: Inhibition of human cathepsin L assessed as first order rate constant using Cbz-Phe-Arg-AMC as substrate after 10 mins by fluorescence assay
Target sequence in this assay (P07711 114-333 limits assumed): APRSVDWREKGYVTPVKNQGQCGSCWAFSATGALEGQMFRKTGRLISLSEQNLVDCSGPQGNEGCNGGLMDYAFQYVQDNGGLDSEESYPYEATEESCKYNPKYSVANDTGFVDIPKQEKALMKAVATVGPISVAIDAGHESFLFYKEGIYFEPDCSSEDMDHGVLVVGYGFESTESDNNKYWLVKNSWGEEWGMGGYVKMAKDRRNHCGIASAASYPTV

[7] = target: T2, Falcipain 2 (Plasmodium falciparum, UniProt Q9N6S8); test: Inhibition of recombinant Plasmodium falciparum falcipain-2 expressed in Escherichia coli M15(pREP4) using Cbz-Phe-Arg-AMC as substrate by fluorescence assay
T2 sequence (Q9N6S8 whole entry): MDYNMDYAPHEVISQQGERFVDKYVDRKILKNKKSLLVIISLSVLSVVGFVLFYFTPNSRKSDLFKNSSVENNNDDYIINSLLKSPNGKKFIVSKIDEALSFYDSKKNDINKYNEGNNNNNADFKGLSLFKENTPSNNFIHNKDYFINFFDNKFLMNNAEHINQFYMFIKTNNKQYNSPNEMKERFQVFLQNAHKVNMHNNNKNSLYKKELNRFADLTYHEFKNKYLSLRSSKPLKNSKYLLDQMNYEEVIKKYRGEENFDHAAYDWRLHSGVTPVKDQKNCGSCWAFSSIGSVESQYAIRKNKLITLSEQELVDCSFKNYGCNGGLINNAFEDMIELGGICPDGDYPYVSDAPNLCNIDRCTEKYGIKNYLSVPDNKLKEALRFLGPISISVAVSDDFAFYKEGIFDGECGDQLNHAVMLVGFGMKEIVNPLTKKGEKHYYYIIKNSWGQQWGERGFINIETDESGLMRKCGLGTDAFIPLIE

[8] = target: T1, Procathepsin L; test: Inhibition of human cathepsin L using Cbz-Phe-Arg-AMC as substrate after 10 mins by fluorescence assay
Target sequence in this assay (P07711 whole entry): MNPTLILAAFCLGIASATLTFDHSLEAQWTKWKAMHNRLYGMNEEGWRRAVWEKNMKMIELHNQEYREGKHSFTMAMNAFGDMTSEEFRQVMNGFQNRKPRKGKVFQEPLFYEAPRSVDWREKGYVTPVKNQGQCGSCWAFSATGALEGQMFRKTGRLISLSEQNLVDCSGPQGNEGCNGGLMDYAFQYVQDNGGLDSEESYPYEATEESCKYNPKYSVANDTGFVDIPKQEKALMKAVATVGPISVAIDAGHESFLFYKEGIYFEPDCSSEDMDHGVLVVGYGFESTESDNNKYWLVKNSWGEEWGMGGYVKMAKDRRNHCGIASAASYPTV

[9] = target: T1, Procathepsin L; test: Inhibition of human cathepsin L assessed as second order rate constant using Cbz-Phe-Arg-AMC as substrate after 10 mins by fluorescence assay
Target sequence in this assay (P07711 114-333 limits assumed): as the sequence (P07711 114-333 limits assumed) above

[10] = target: Rhodesain (Trypanosoma brucei rhodesiense) (UniProt Q95PM0); test: Inhibition of recombinant Trypanosoma brucei rhodesiense rhodesain expressed in Pichia pastoris assessed as first order rate constant using Cbz-Phe-Arg-AMC as substrate after 30 mins by fluorescence assay; summary of the method: as §1
[11] = Selectivity index, ratio of CC50 for human HeLa cells to EC50 for Trypanosoma brucei brucei 449 for 48 hrs; assay type: toxicity, cell-based; conditions: read-out: Ratio CC50/EC50
[12] = system: Trypanosoma brucei brucei; test: Effect on glutathione level in blood stream of Trypanosoma brucei brucei at 3 uM after 24 hrs by HPLC analysis; assay type: functional
Summary of the method: (§2)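 Bloodstream-form T. brucei were seeded at 1 x10^5 cells/ml and treated for 24 h, with untreated cells as control. Free thiols (GSH, T(SH)2), and free thiols plus disulfides (GSSG, TS2), were labelled with monobromobimane and quantified by HPLC. Values are mean ± SD of three independent experiments.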

[13] = Cytotoxicity against human HeLa cells assessed as decrease in cell viability after 48 hrs by MTT assay; assay type: cell-based
[14] = system: Trypanosoma brucei brucei; test: Inhibition of trypanothione synthetase in blood stream of Trypanosoma brucei brucei assessed as cellular content of free trypanothione after 24 hrs by HPLC analysis; summary of the method: as §2
[15] = system: Trypanosoma brucei brucei; test: Inhibition of trypanothione synthetase in blood stream of Trypanosoma brucei brucei assessed as cellular content of free trypanothione at 3 uM after 24 hrs by HPLC analysis (reference value: 340 uM); summary of the method: as §2
[16] = system: Trypanosoma brucei brucei; test: Effect on protein bound glutathione level in blood stream of Trypanosoma brucei brucei; assay type: functional
[17] = target: Rhodesain (Trypanosoma brucei rhodesiense) (UniProt Q95PM0); test: Inhibition of recombinant Trypanosoma brucei rhodesiense rhodesain expressed in Pichia pastoris using Cbz-Phe-Arg-AMC as substrate at 50 uM after 30 mins by fluorescence assay; summary of the method: as §1

Chain of Rhodesain (Q95PM0 whole entry): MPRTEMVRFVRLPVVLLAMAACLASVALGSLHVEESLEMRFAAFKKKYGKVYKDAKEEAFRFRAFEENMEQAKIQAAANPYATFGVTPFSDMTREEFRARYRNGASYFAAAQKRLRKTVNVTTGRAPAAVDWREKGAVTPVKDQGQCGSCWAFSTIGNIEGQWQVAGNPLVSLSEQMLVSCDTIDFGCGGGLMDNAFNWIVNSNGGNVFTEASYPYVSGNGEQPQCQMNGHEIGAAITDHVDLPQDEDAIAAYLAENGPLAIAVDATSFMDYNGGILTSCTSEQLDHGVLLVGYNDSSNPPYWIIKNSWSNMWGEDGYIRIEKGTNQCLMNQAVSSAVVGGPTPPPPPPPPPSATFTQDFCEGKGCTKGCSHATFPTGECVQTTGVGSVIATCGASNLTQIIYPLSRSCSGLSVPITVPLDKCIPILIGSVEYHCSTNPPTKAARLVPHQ
Chain of Rhodesain (Trypanosoma brucei rhodesiense) (Q95PM0 1-450): as the sequence (Q95PM0 whole entry) above

Row | SMILES | EC50 [1] | K [2] | EC50 [3] | Ki [4] | EC50 [5] | Kinact [6] | IC50 [7] | Ki [8] | K [9] | Kinact [10] | selectivity ratio at 48 h [11] | Activity [12] | CC50 at 48 h [13] | inhibition [14] | Activity [15] | Activity [16] | inhibition [17]
1 | CC(=O)/C=C/[C@H](CCc1ccccc1)NC(=O)[C@H](Cc1ccccc1)NC(=O)OCc1ccc([N+](=O)[O-])cc1 | 6050 nM | 24400 ×10³ /M/min | 7180 nM | 0.074 nM | 4980 nM | 0.0016 min⁻¹ | 780 nM | 2.2 nM | 737 ×10³ /M/min | 0.0017 min⁻¹ |  |  |  |  |  |  | 
2 | COC(=O)/C=C/[C@H](CCc1ccccc1)NC(=O)[C@H](Cc1ccccc1)NC(=O)OCc1ccc([N+](=O)[O-])cc1 | 97200 nM | 347 ×10³ /M/min | > 10000 nM | 3.6 nM |  | 0.0016 min⁻¹ | > 50000 nM | 25 nM | 64 ×10³ /M/min | 0.0012 min⁻¹ |  |  |  |  |  |  | 
3 | COC(=O)/C=C/[C@H](CCc1ccccc1)NC(=O)[C@H](CC(C)C)NC(=O)OCc1ccccc1 | 6080 nM | 509 ×10³ /M/min | 4400 nM | 7.5 nM | 5020 nM | 0.0032 min⁻¹ | 9530 nM | 40 nM | 81 ×10³ /M/min | 0.0038 min⁻¹ |  |  |  |  |  |  | 
4 | CC(=O)/C=C/[C@H](CCc1ccccc1)NC(=O)[C@H](Cc1ccccc1)NC(=O)OCc1ccccc1 | 3180 nM | 67000 ×10³ /M/min | 7030 nM | 0.038 nM | 2970 nM | 0.002 min⁻¹ | 3010 nM | 0.4 nM | 5750 ×10³ /M/min | 0.00255 min⁻¹ | 2.6 | Dose-dependent effect | 7900 nM | Dose-dependent effect | 160 µM | inactive | 
5 | COC(=O)/C=C/[C@H](CCc1ccccc1)NC(=O)[C@H](Cc1ccccc1)NC(=O)OCc1ccccc1 | 12900 nM | 919 ×10³ /M/min | > 10000 nM | 2 nM | 8280 nM | 0.004 min⁻¹ | > 50000 nM | 27 nM | 153 ×10³ /M/min | 0.0018 min⁻¹ |  |  |  |  |  |  | 
6 | N#C/C=C/[C@H](CCc1ccccc1)NC(=O)[C@H](Cc1ccccc1)NC(=O)OCc1ccccc1 |  | 12 ×10³ /M/min | > 10000 nM | 46 nM |  | 0.0022 min⁻¹ | > 50000 nM | 240 nM | 9.3 ×10³ /M/min | 0.0005 min⁻¹ |  |  |  |  |  |  | 
7 | COC(=O)/C=C/[C@H](CCc1ccccc1)NC(=O)[C@H](CC(C)C)NC(=O)OCc1ccc([N+](=O)[O-])cc1 |  | 152 ×10³ /M/min | 3970 nM | 17 nM |  | 0.0014 min⁻¹ | 9630 nM | 41 nM | 35 ×10³ /M/min | 0.0023 min⁻¹ |  |  |  |  |  |  | 
8 | O=C(N[C@@H](Cc1ccccc1)C(=O)N[C@H](/C=C/S(=O)(=O)c1ccccc1)CCc1ccccc1)OCc1ccc([N+](=O)[O-])cc1 | 5480 nM | 334 ×10³ /M/min | > 10000 nM | 7.2 nM | 4070 nM | 0.003 min⁻¹ | > 50000 nM | 45 nM | 65 ×10³ /M/min | 0.0024 min⁻¹ |  |  |  |  |  |  | 
9 | CC(C)C[C@H](NC(=O)OCc1ccccc1)C(=O)N[C@H](/C=C/S(=O)(=O)c1ccccc1)CCc1ccccc1 | 2500 nM | 342 ×10³ /M/min | 1530 nM | 9.1 nM | 2620 nM | 0.0009 min⁻¹ | 780 nM | 0.61 nM | 1570 ×10³ /M/min | 0.0028 min⁻¹ | 4.6 |  | 12200 nM |  |  |  | 
10 | CC(C)C[C@H](NC(=O)OCc1ccc([N+](=O)[O-])cc1)C(=O)N[C@H](/C=C/C#N)CCc1ccccc1 |  |  | > 10000 nM |  |  |  | > 50000 nM |  |  |  |  |  |  |  |  |  | inactive
